According to article PMC12219357 (Nature Communications, 2025):
Values joined by “and” are separate entries in the source; they are usually repeats but may differ in a detail not shown here. Equal values may be shown once. “Also recorded” adds a separate entry of the source. Where a SMILES comes first, the peptide text is derived from it. The star is where a group is joined. 5FAM = O=C1OC2(c3ccc(O)cc3Oc3cc(O)ccc32)c2ccc(C(=O)*)cc21

Tests used:
Type in all cases: in vivo, human
[1] = system: adult patients with head and neck neoplasms undergoing parotidectomy or thyroidectomy
[2] = system: adult patients with head and neck neoplasms; assay: Clinical laboratory assessments
Procedure, shortened: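 Test compound given as a single IV infusion over 30 min on Day 1, at dose tiers of 100–600 mg. Hematology, chemistry, coagulation and urinalysis were run at the preoperative visit, then repeated on Day 1 before dosing and at end of infusion. Histamine, tryptase, C3a and C5 were sampled before, during and after infusion. Further safety labs on Day 15 (±8 days) and Day 28 (+5 days). Summarized descriptively by dose.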

[3] = system: adult patients with head and neck neoplasms; assay: Vital signs, physical examination and 12-lead ECG
[4] = Pharmacokinetics after intravenous infusion
[5] = system: nerves (head and neck surgery); assay: Quantitative image analysis of intraoperative nerve fluorescence; details: for Background fluorescence, mean pixel intensity (MPI): FL images
Procedure, shortened: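 Paired white-light and fluorescence images taken intraoperatively through a surgical microscope with a yellow 560 fluorescence module. Analysis used the green channel of fluorescence images and 5–20 elliptical ROIs per nerve and per adjacent non-nerve tissue. After background subtraction, SBR = nerve MPI / background MPI. Statistics: Welch ANOVA, Kruskal-Wallis, Wilcoxon rank sum.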

[6] = system: nerves (head and neck surgery); assay: Visualization Scoring System; details: 500 mg

CC(C)[C@H](NC(=O)[C@H](Cc1ccc(O)cc1)NC(=O)[C@H](Cc1ccc(O)cc1)NC(=O)[C@@H]1CCCN1C(=O)[C@H](CCC(=O)O)NC(=O)[C@H](CCC(=O)O)NC(=O)[C@H](Cc1c[nH]c2ccccc12)NC(=O)[C@@H]1CCCN1C(=O)[C@@H](NC(=O)[C@H](CCC(N)=O)NC(=O)c1ccc2c(c1)C(=O)OC21c2ccc(O)cc2Oc2cc(O)ccc21)C(C)C)C(=O)N[C@H](C(=O)N[C@@H](CCCCN)C(=O)N[C@@H](CCCCN)C(=O)N[C@@H](CO)C(=O)N[C@@H](CO)C(=O)NCC(=O)NCC(N)=O)C(C)C [bevonescein] (5FAM-QVPWEEPYYVVKKSSGG-NH2; C-terminus assumed)
AEs greater than grade 1 attributable to the study drug ([1]; 27 patients): no adverse events greater than grade 1
AEs assessed as possibly related to the study drug ([1]; 27 subjects, all doses, resolved without intervention): a single adverse event
Tolerability of preoperative intravenous infusion ([1]; 100-600 mg): well tolerated
Dose-limiting toxicity (DLT) ([1]; all doses 100-600 mg, single IV infusion over 30 min, 27 patients, NCI CTCAE): no dose-limiting toxicity
Hematology, chemistry, coagulation, and urinalysis findings ([2]; all patients, as deemed by the investigators): normal ranges or not clinically significant abnormalities
Tryptase and complements C3a and C5 levels ([2]; during the study): remained stable
Changes from baseline in vital signs ([3]; all cohorts): no clinically significant or relevant differences
ECG values ([3]; all patients, 12-lead ECG): normal or non-clinically significant abnormal ECG values
Increase of mean unbound AUClast over the 6-fold increase in dose ([4]; 100 to 600 mg, bevonescein not bound to plasma or tissue proteins): 6.1 fold
Free fraction ([4]; from unbound vs total AUClast): approximately 30%
SBR, FL images ([5]; 500 mg cohort (dose comparison)): 3.0 ± 1.0
Background fluorescence, mean pixel intensity (MPI) ([5]; 500 mg cohort): 39.5 ± 17
Signal-to-background ratio (SBR), fluorescence (FL) images ([5]; 500 mg, 54 evaluable nerves in 14 subjects, mean ± SD): 2.1 ± 0.8 and 2.08 ± 0.83
Fluorescent SBR of nerves, early (1-3 h) versus late (3-5 h) timing cohorts ([5]; 500 mg, infusion to incision, two-sided Wilcoxon rank sum test): not statistically different; also recorded: no significant difference
Background fluorescence, mean pixel intensity (MPI) ([5]; 600 mg cohort, Welch ANOVA p < 0.01 vs 500 mg): 73.2 ± 34
SBR, FL images ([5]; 600 mg cohort, Kruskal-Wallis p > 0.05 vs 500 mg): 2.2 ± 1.6
Improvement in nerve length with FL images, share of subjects (so in the source) [6]: 78%
Subjects with some improvement in visible nerve length ([6]; 14 subjects): 100%
Individual nerves with improvement in length measurements ([6]; n = 42/54 nerves, paired FL overlay vs WLR): 78%
